ChEMBL document CHEMBL3352006, “Further evaluation of novel structural modifications to scaffolds that engender PLD isoform selective inhibition” (Bioorg Med Chem Lett, 2014)

Columns and labels:
Phospholipase D2 = Phospholipase D2 (Homo sapiens, UniProt O14939); test: Inhibition of PLD2 (unknown origin) expressed in HEK293-gfp cells by cell-based assay
Summary of the method: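 Cellular assay in HEK293-gfp PLD2 cells; each IC50 determined in triplicate.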

Phospholipase D1 = molecular target: T1, Phospholipase D1 (Homo sapiens, UniProt Q13393); test: Inhibition of PLD1 (unknown origin) expressed in human Calu1 cells by cell-based assay; design: species or system Calu-1
T1 sequence (Q13393 whole entry): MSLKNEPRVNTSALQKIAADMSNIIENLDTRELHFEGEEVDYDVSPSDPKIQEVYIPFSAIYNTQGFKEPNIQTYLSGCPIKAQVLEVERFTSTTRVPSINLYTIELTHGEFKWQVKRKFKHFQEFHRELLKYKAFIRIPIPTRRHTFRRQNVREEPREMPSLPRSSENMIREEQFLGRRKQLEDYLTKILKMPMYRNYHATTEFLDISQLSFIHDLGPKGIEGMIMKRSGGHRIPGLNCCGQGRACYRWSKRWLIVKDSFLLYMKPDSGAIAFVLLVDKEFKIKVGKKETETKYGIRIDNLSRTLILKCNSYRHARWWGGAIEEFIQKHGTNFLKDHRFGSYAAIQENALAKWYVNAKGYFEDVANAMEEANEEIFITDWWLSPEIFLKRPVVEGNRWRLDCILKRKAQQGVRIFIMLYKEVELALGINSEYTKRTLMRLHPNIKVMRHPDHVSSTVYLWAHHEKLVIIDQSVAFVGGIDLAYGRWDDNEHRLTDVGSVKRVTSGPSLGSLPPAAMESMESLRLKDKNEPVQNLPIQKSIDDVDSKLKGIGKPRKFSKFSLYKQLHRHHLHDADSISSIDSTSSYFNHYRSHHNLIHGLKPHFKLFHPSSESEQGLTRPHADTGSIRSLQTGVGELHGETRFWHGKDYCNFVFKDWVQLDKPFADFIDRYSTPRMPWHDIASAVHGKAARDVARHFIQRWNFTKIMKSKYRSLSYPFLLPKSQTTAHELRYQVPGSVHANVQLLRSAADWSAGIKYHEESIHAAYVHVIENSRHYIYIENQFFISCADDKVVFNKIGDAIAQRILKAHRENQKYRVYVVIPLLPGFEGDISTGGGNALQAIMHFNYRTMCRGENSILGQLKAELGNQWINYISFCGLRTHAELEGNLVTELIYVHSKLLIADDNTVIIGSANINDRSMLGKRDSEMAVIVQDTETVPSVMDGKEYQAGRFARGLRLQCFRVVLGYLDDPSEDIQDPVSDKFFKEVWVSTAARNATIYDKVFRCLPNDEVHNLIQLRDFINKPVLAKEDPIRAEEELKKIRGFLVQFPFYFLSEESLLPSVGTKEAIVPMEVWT

Calu-1 [1] = test: Selectivity ratio of IC50 for PLD1 (unknown origin) expressed in human Calu1 cells to IC50 for PLD2 (unknown origin) expressed in HEK293-gfp cells; format: cell-based
Calu-1 [2] = test: Selectivity ratio of IC50 for PLD2 (unknown origin) expressed in HEK293-gfp cells to IC50 for PLD1 (unknown origin) expressed in human Calu1 cells; format: cell-based
Summary of the method: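 Both IC50s come from cellular assays. PLD1 was measured in Calu-1 cells and PLD2 in HEK293-gfp PLD2 cells. Each IC50 was determined in triplicate. The value is the PLD2 IC50 divided by the PLD1 IC50.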

D(2) dopamine receptor = D(2) dopamine receptor (Homo sapiens, UniProt P14416); test: Inhibition of dopamine D2 receptor (unknown origin)
Sequence of D(2) dopamine receptor (P14416 whole entry): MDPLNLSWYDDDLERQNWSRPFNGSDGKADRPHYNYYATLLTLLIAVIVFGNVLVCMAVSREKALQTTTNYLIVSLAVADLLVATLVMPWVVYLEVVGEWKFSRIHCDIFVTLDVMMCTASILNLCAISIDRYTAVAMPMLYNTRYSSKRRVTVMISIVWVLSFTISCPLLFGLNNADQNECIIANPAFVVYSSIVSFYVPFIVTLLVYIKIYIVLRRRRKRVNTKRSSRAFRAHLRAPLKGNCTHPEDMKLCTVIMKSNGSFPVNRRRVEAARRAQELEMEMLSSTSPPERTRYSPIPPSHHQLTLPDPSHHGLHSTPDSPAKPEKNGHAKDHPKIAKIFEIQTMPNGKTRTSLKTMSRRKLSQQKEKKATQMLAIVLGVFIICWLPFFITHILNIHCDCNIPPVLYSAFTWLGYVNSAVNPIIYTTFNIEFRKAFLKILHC

Sequence of Phospholipase D2 (O14939 whole entry): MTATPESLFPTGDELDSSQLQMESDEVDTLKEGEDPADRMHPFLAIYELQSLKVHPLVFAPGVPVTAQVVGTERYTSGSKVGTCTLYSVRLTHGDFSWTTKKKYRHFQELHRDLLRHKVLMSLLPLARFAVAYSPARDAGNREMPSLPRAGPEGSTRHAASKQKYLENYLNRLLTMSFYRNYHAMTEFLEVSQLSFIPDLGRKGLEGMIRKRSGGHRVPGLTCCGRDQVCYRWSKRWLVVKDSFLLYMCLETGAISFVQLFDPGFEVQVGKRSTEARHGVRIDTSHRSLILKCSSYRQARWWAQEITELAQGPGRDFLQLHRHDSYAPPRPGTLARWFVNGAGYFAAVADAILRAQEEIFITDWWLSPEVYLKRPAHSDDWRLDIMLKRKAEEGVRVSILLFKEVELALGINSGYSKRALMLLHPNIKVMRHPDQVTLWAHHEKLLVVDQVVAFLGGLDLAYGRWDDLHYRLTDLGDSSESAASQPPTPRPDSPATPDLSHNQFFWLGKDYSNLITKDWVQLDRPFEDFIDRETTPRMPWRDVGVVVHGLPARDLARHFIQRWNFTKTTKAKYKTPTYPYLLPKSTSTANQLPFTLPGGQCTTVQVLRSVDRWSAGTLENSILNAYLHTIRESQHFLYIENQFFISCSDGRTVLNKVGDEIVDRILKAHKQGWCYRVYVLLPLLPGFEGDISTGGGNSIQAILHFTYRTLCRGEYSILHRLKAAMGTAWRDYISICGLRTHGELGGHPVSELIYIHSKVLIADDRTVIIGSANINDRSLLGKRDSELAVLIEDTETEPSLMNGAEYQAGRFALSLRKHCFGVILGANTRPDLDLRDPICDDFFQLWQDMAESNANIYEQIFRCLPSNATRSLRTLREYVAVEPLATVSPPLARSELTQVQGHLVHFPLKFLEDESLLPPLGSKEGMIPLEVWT

Row | Structure (SMILES) | IC50 (Phospholipase D2) [µM] | IC50 (Phospholipase D1) [µM] | Ratio IC50 (Calu-1 [1]) | Ratio IC50 (Calu-1 [2]) | IC50 (D(2) dopamine receptor) [µM]
1 | CC(CNC(=O)c1ccc(Br)cc1)N1CCC2(CC1)C(=O)NCN2c1ccccc1 (racemic) | 0.12 | 0.23 | 2 | – | –
2 | CC1CC(n2c(=O)[nH]c3ccccc32)CCN1CCNC(=O)c1ccc(F)cc1 (stereo not drawn) | – | 0.636 | – | 11.5 | –
3 | CC(CNC(=O)c1ccc(F)cc1)N1CCC2(CC1)C(=O)NCN2c1ccccc1 (racemic) | 0.29 | 1.49 | 5 | – | –
4 | O=C(NCCN1CC2CC(n3c(=O)[nH]c4ccccc43)CC2C1)[C@@H]1C[C@H]1c1ccccc1 (relative stereo) | 0.115 | 1.08 | – | – | –
5 | CC(CNC(=O)c1ccc(F)c(F)c1)N1CCC2(CC1)C(=O)NCN2c1ccccc1 (racemic) | 0.017 | 1.08 | 63 | – | –
6 | O=C(NCCN1CC2CC(n3c(=O)[nH]c4ccccc43)CC2C1)c1ccc2ccccc2c1 (stereo not drawn) | – | 0.244 | – | 7.3 | –
7 | CC(CNC(=O)c1cc2ccccc2[nH]1)N1CCC2(CC1)C(=O)NCN2c1ccccc1 (racemic) | 0.006 | 0.021 | 3 | – | –
8 | O=C(NCCN1CC2CC(n3c(=O)[nH]c4ccccc43)CC2C1)c1ccc(F)c(F)c1 (stereo not drawn) | 3.25 | 0.82 | – | 3.9 | –
9 | O=C(NCCN1CC2CC(n3c(=O)[nH]c4ccccc43)CC2C1)c1cc2cc(F)ccc2[nH]1 (stereo not drawn) | 1.24 | 0.23 | – | 5.4 | –
10 | O=C(NCCN1CC2CC(n3c(=O)[nH]c4ccccc43)CC2C1)c1ccc(Br)cc1 (stereo not drawn) | – | 0.468 | – | 5.5 | –
11 | CC1CC(n2c(=O)[nH]c3ccccc32)CCN1CCNC(=O)[C@@H]1C[C@H]1c1ccccc1 (relative stereo) | – | 0.115 | – | 24 | –
12 | O=C(NCCN1CC2CC(n3c(=O)[nH]c4ccccc43)CC2C1)c1cc2ccccc2[nH]1 (stereo not drawn) | 0.22 | 0.072 | – | 3 | –
13 | O=C(NCCN1CC2CC(n3c(=O)[nH]c4ccccc43)CC2C1)c1ccc(F)cc1 (stereo not drawn) | 3.57 | 0.87 | – | 4 | –
14 | CC(CNC(=O)c1ccc2ccccc2c1)N1CCC2(CC1)C(=O)NCN2c1ccccc1 (racemic) | 0.064 | 0.315 | 5 | – | –
15 | CC(CNC(=O)c1cc2cc(F)ccc2[nH]1)N1CCC2(CC1)C(=O)NCN2c1ccccc1 (racemic) | 0.018 | 0.035 | 2 | – | –
16 | O=C(NCCN1CCC(n2c(=O)[nH]c3ccccc32)C(F)C1)c1ccc(F)c(F)c1 (stereo not drawn) | – | 0.021 | – | 4.7 | > 10
